Laboratory results: ChEMBL document CHEMBL1143542, “Structure-activity relationships of bivalent aminoglycosides and evaluation of their microbiological activities” (2005)
In brackets after ≈: the same amount, converted by molar mass.

How the values were obtained:
Pseudomonas aeruginosa [1] = assay: Susceptibility testing against Pseudomonas aeruginosa PAE_NUH21; S=Susceptible; assay type: functional, organism-based
Summary of the method: (§1)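 Disk diffusion susceptibility profiling against a panel of empirically used antipseudomonal antibiotics. Each strain was categorised as susceptible (S) or intermediate (I).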

Pseudomonas aeruginosa [2] = assay: Susceptibility testing against Pseudomonas aeruginosa PAE_NUH07; R=Resistant; assay type: functional, organism-based
Summary of the method: (§2)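 Disk diffusion susceptibility profiling of P. aeruginosa reference and clinical isolates against empirically used antipseudomonal antibiotics. Each isolate was categorised as susceptible, intermediate or resistant.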

Pseudomonas aeruginosa [3] = assay: Susceptibility testing against Pseudomonas aeruginosa PAE_NUH02; R=Resistant; assay type: functional, organism-based; summary of the method: as §2
Pseudomonas aeruginosa [4] = assay: Susceptibility testing against Pseudomonas aeruginosa PAE_NUH06; R=Resistant; assay type: functional, organism-based; summary of the method: as §2
Pseudomonas aeruginosa [5] = assay: Susceptibility testing against Pseudomonas aeruginosa ATCC 27853; S=Susceptible; assay type: functional, organism-based; summary of the method: as §1
Pseudomonas aeruginosa [6] = assay: Susceptibility testing against Pseudomonas aeruginosa PAE_NUH20; S=Susceptible; assay type: functional, organism-based; summary of the method: as §1
Pseudomonas aeruginosa [7] = assay: Susceptibility testing against Pseudomonas aeruginosa PAE_NUH05; R=Resistant; assay type: functional, organism-based; summary of the method: as §2
Pseudomonas aeruginosa [8] = assay: Susceptibility testing against Pseudomonas aeruginosa PAE_NUH22; S=Susceptible; assay type: functional, organism-based; summary of the method: as §1
Pseudomonas aeruginosa [9] = assay: Susceptibility testing against Pseudomonas aeruginosa PAE_NUH18; S=Susceptible; assay type: functional, organism-based; summary of the method: as §1
Pseudomonas aeruginosa [10] = assay: Susceptibility testing against Pseudomonas aeruginosa PAE_NUH25; S=Susceptible; assay type: functional, organism-based; summary of the method: as §1
Pseudomonas aeruginosa [11] = assay: Susceptibility testing against Pseudomonas aeruginosa PAE_NUH04; R=Resistant; assay type: functional, organism-based; summary of the method: as §2
Pseudomonas aeruginosa [12] = assay: Susceptibility testing against Pseudomonas aeruginosa PAE_NUH01; R=Resistant; assay type: functional, organism-based; summary of the method: as §2
Pseudomonas aeruginosa [13] = assay: Susceptibility testing against Pseudomonas aeruginosa PAE_NUH19; S=Susceptible; assay type: functional, organism-based; summary of the method: as §1
Pseudomonas aeruginosa [14] = assay: Susceptibility testing against Pseudomonas aeruginosa PAE_NUH23; S=Susceptible; assay type: functional, organism-based; summary of the method: as §1
Pseudomonas aeruginosa [15] = assay: Susceptibility testing against Pseudomonas aeruginosa PAE_NUH17; S=Susceptible; assay type: functional, organism-based; summary of the method: as §1
Pseudomonas aeruginosa [16] = assay: Susceptibility testing against Pseudomonas aeruginosa PAE_NUH24; S=Susceptible; assay type: functional, organism-based; summary of the method: as §1
Pseudomonas aeruginosa [17] = assay: Susceptibility testing against Pseudomonas aeruginosa PAE_NUH03; R=Resistant; assay type: functional, organism-based; summary of the method: as §2
Pseudomonas aeruginosa [18] = assay: In vitro minimum inhibitory concentration against Pseudomonas aeruginosa PAO-1 Minimum inhibitory concentration against Pseudomonas aeruginosa PAO-1; assay type: functional
Summary of the method: (§3)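 Broth microdilution following CLSI M100-S12. Stocks were 10 mg/mL in water, diluted in Mueller–Hinton broth to a top level of 128, then serially 2-fold in plates. Bacteria in cation-adjusted Mueller–Hinton broth were mixed 1:1 with drug and incubated 16–20 h at 35 °C. MIC was the lowest concentration with no visible growth. Run in duplicate with no-antibiotic and no-inoculum (sterility) controls.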

Enterococcus faecalis = assay: In vitro minimum inhibitory concentration against Enterococcus faecalis 29212; assay type: functional; summary of the method: as §3
Escherichia coli = assay: In vitro minimum inhibitory concentration against Escherichia coli ATCC 25922; assay type: functional; summary of the method: as §3
Staphylococcus aureus [19] = assay: In vitro minimum inhibitory concentration against Staphylococcus aureus ATCC 29213; assay type: functional; summary of the method: as §3
Staphylococcus aureus [20] = assay: In vitro minimum inhibitory concentration against Staphylococcus aureus MRSA 3359; assay type: functional; summary of the method: as §3
Pseudomonas aeruginosa [21] = assay: In vitro minimum inhibitory concentration against Pseudomonas aeruginosa ATCC 27853; assay type: functional; summary of the method: as §3
Pseudomonas aeruginosa [22] = assay: In vitro minimum inhibitory concentration against Pseudomonas aeruginosa PAO-1; assay type: functional; summary of the method: as §3

Row | MIC (Pseudomonas aeruginosa [18]) | MIC (Enterococcus faecalis) | MIC (Escherichia coli) | MIC (Staphylococcus aureus [19]) | MIC (Staphylococcus aureus [20]) | MIC (Pseudomonas aeruginosa [21]) | Structure (SMILES) | further results
1 | – | – | – | – | – | – | O=C(O)c1cn(C2CC2)c2cc(N3CCNCC3)c(F)cc2c1=O | Activity (Pseudomonas aeruginosa [1]): Susceptible; Activity (Pseudomonas aeruginosa [2]): Resistant; Activity (Pseudomonas aeruginosa [3]): Resistant; Activity (Pseudomonas aeruginosa [4]): Resistant; Activity (Pseudomonas aeruginosa [5]): Susceptible; Activity (Pseudomonas aeruginosa [6]): Susceptible; Activity (Pseudomonas aeruginosa [7]): Resistant; Activity (Pseudomonas aeruginosa [8]): Susceptible; Activity (Pseudomonas aeruginosa [9]): Susceptible; Activity (Pseudomonas aeruginosa [10]): Susceptible; Activity (Pseudomonas aeruginosa [11]): Resistant; Activity (Pseudomonas aeruginosa [12]): Resistant; Activity (Pseudomonas aeruginosa [13]): Susceptible; Activity (Pseudomonas aeruginosa [14]): Susceptible; Activity (Pseudomonas aeruginosa [15]): Susceptible; Activity (Pseudomonas aeruginosa [16]): Susceptible; Activity (Pseudomonas aeruginosa [17]): Resistant
2 | > 50 µg/mL | > 50 µg/mL | > 50 µg/mL | > 50 µg/mL | > 50 µg/mL | > 50 µg/mL | CN(CCOCCOCCN(C)C[C@@H](O)CO[C@@H]1[C@@H](O)[C@H](N)C[C@H](N)[C@H]1O[C@H]1O[C@H](CN)[C@@H](O)[C@H](O)[C@H]1N)C[C@@H](O)CO[C@@H]1[C@@H](O)[C@H](N)C[C@H](N)[C@H]1O[C@H]1O[C@H](CN)[C@@H](O)[C@H](O)[C@H]1N | –
3 | 2 µg/mL (≈ 2.46 µM) | 32 µg/mL (≈ 39.4 µM) | 4 µg/mL (≈ 4.92 µM) | 0.5 µg/mL (≈ 0.615 µM) | 16 µg/mL (≈ 19.7 µM) | 2 µg/mL (≈ 2.46 µM) | NC[C@@H]1C[C@H](O)[C@@H](N)[C@H](O[C@H]2[C@H](O)[C@@H](OC[C@@H](O)CNCCCCNC[C@@H](O)CO[C@@H]3[C@@H](O)[C@H](O[C@H]4O[C@H](CN)[C@@H](O)C[C@H]4N)[C@@H](N)C[C@H]3N)[C@H](N)C[C@@H]2N)O1 | –
4 | – | > 50 µg/mL | > 50 µg/mL | 12.5 µg/mL (≈ 14.6 µM) | > 50 µg/mL | 12.5 µg/mL (≈ 14.6 µM) | NC[C@H]1O[C@H](O[C@H]2[C@H](OC[C@H](O)CN3CC4CC3CN4C[C@@H](O)CO[C@@H]3[C@@H](O)[C@H](N)C[C@H](N)[C@H]3O[C@H]3O[C@H](CN)[C@@H](O)[C@H](O)[C@H]3N)[C@@H](O)[C@H](N)C[C@@H]2N)[C@H](N)[C@@H](O)[C@@H]1O | MIC (Pseudomonas aeruginosa [22]): 50 µg/mL (≈ 58.5 µM)
5 | – | > 50 µg/mL | 25 µg/mL (≈ 29.7 µM) | 12.5 µg/mL (≈ 14.8 µM) | > 50 µg/mL | 25 µg/mL (≈ 29.7 µM) | NC[C@H]1O[C@H](O[C@H]2[C@H](OC[C@H](O)CN3CCN(C[C@@H](O)CO[C@@H]4[C@@H](O)[C@H](N)C[C@H](N)[C@H]4O[C@H]4O[C@H](CN)[C@@H](O)[C@H](O)[C@H]4N)CC3)[C@@H](O)[C@H](N)C[C@@H]2N)[C@H](N)[C@@H](O)[C@@H]1O | MIC (Pseudomonas aeruginosa [22]): 25 µg/mL (≈ 29.7 µM)
6 | 50 µg/mL (≈ 55.5 µM) | > 50 µg/mL | 25 µg/mL (≈ 27.7 µM) | 6.3 µg/mL (≈ 6.99 µM) | > 50 µg/mL | 12.5 µg/mL (≈ 13.9 µM) | CN(CCCCCCN(C)C[C@@H](O)CO[C@@H]1[C@@H](O)[C@H](N)C[C@H](N)[C@H]1O[C@H]1O[C@H](CN)[C@@H](O)[C@H](O)[C@H]1N)C[C@@H](O)CO[C@@H]1[C@@H](O)[C@H](N)C[C@H](N)[C@H]1O[C@H]1O[C@H](CN)[C@@H](O)[C@H](O)[C@H]1N | –
7 | 2.6 µg/mL (≈ 3.09 µM) | 20.9 µg/mL (≈ 24.8 µM) | 5.2 µg/mL (≈ 6.18 µM) | 0.6 µg/mL (≈ 0.713 µM) | 20.9 µg/mL (≈ 24.8 µM) | 10.4 µg/mL (≈ 12.4 µM) | CN(CCCCN(C)C[C@@H](O)CO[C@@H]1[C@@H](O)[C@H](O[C@H]2O[C@H](CN)[C@@H](O)C[C@H]2N)[C@@H](N)C[C@H]1N)C[C@H](O)CO[C@@H]1[C@@H](O)[C@H](O[C@@H]2O[C@H](CN)C[C@H](O)[C@H]2N)[C@@H](N)C[C@H]1N | –
8 | 1.3 µg/mL (≈ 1.63 µM) | > 20.9 µg/mL | 20.9 µg/mL (≈ 26.2 µM) | 1.3 µg/mL (≈ 1.63 µM) | 10.4 µg/mL (≈ 13 µM) | 2.6 µg/mL (≈ 3.25 µM) | NC[C@@H]1C[C@H](O)[C@@H](N)[C@H](O[C@H]2[C@H](O)[C@@H](OC[C@@H](O)CNCCCNC[C@@H](O)CO[C@@H]3[C@@H](O)[C@H](O[C@H]4O[C@H](CN)[C@@H](O)C[C@H]4N)[C@@H](N)C[C@H]3N)[C@H](N)C[C@@H]2N)O1 | –
